Test results reported in ChEMBL document CHEMBL4265915, “b-Annulated 1,4-dihydropyridines as Notch inhibitors” (Bioorg Med Chem Lett, 2018).

Columns and labels:
[1] = target: T1, Neurogenic locus notch homolog protein 1 (Homo sapiens, UniProt P46531); assay: Inhibition of Notch1 deltaE mutant (unknown origin) expressed in HEK293 cells after 16 hrs by […] luciferase reporter gene assay; type: cell-based
Target sequence in this assay (P46531 19-2555 limits assumed): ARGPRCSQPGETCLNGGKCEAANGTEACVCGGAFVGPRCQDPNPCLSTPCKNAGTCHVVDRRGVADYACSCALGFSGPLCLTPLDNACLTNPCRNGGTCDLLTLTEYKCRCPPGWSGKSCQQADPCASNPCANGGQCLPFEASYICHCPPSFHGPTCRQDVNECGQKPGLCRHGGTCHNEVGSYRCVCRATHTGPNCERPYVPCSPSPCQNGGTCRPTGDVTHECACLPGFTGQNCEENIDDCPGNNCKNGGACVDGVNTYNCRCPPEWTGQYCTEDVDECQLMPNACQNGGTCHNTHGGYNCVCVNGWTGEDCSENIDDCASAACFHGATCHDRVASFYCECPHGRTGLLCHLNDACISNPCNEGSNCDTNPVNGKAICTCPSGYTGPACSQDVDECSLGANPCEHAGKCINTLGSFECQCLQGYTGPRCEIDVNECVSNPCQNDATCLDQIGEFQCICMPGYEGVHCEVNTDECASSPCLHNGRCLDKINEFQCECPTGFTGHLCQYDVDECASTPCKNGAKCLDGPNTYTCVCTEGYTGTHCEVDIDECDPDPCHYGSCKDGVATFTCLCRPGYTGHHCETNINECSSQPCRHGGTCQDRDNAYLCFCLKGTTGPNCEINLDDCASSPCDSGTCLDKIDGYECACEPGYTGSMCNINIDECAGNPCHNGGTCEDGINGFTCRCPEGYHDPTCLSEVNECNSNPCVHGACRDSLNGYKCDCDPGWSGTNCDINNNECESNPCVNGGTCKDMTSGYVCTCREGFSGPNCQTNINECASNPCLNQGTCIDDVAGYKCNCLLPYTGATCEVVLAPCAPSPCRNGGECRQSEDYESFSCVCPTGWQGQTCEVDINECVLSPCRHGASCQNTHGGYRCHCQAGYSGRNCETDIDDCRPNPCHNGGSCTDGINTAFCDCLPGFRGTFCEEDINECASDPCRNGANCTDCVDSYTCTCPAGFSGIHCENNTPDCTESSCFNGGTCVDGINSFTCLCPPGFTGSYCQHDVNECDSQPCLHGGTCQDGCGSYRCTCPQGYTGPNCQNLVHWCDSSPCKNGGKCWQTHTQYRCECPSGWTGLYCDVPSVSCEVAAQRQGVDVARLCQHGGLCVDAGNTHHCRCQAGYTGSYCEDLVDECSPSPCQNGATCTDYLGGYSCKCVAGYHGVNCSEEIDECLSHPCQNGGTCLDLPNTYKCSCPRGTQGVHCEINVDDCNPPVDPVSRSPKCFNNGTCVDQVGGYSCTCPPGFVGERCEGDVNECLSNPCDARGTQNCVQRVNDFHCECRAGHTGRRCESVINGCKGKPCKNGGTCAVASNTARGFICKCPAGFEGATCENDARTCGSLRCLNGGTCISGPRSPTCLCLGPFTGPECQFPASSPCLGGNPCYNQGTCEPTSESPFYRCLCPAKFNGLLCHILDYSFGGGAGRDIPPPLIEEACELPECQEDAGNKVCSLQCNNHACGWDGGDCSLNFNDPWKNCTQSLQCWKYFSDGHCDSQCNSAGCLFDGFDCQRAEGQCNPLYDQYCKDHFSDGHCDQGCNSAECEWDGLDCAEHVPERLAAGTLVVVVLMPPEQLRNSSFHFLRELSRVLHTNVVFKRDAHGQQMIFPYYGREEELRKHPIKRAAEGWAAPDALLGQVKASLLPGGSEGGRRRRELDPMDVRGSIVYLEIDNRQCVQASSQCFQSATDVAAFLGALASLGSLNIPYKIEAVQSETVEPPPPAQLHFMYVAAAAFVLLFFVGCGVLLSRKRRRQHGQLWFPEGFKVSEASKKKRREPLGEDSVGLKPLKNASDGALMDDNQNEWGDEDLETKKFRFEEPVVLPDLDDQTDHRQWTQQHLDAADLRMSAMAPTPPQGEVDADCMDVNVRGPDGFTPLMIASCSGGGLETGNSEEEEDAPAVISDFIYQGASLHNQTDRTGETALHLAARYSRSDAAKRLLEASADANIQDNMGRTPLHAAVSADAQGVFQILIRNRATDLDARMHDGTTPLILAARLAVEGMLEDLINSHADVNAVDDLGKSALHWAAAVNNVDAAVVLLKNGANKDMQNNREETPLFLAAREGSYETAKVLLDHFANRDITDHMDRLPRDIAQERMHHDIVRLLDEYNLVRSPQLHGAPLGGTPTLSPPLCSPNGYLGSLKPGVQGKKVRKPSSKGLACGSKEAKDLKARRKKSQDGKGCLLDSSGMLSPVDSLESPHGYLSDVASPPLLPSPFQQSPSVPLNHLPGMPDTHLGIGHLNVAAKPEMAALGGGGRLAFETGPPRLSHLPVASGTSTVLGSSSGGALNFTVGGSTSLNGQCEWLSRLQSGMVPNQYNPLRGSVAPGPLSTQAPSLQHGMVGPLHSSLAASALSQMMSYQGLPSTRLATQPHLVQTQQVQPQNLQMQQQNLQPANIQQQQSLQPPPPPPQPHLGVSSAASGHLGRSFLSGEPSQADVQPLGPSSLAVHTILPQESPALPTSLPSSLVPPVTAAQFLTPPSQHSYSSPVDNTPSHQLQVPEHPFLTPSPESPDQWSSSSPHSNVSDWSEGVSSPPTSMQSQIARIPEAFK

[2] = test system: HCT-116; assay: Antiproliferative activity against human HCT116 cells after 72 hrs by SYBR green dye based fluorescence assay; type: functional, cell-based; conditions: for IC50: HCT-116, 72 h
How it was run: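 HCT-116 colon cancer cells were incubated for 72 h with a concentration series of test agent, with a vehicle-treated control. Proliferation was measured, and the IC50 was derived from the dose-response curve.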

[3] = target: T1, Neurogenic locus notch homolog protein 1; assay: Potency index, ratio of FLI-06 IC50 to compound IC50 for inhibition of Notch1 deltaE mutant (unknown origin)
Target sequence in this assay (P46531 whole entry): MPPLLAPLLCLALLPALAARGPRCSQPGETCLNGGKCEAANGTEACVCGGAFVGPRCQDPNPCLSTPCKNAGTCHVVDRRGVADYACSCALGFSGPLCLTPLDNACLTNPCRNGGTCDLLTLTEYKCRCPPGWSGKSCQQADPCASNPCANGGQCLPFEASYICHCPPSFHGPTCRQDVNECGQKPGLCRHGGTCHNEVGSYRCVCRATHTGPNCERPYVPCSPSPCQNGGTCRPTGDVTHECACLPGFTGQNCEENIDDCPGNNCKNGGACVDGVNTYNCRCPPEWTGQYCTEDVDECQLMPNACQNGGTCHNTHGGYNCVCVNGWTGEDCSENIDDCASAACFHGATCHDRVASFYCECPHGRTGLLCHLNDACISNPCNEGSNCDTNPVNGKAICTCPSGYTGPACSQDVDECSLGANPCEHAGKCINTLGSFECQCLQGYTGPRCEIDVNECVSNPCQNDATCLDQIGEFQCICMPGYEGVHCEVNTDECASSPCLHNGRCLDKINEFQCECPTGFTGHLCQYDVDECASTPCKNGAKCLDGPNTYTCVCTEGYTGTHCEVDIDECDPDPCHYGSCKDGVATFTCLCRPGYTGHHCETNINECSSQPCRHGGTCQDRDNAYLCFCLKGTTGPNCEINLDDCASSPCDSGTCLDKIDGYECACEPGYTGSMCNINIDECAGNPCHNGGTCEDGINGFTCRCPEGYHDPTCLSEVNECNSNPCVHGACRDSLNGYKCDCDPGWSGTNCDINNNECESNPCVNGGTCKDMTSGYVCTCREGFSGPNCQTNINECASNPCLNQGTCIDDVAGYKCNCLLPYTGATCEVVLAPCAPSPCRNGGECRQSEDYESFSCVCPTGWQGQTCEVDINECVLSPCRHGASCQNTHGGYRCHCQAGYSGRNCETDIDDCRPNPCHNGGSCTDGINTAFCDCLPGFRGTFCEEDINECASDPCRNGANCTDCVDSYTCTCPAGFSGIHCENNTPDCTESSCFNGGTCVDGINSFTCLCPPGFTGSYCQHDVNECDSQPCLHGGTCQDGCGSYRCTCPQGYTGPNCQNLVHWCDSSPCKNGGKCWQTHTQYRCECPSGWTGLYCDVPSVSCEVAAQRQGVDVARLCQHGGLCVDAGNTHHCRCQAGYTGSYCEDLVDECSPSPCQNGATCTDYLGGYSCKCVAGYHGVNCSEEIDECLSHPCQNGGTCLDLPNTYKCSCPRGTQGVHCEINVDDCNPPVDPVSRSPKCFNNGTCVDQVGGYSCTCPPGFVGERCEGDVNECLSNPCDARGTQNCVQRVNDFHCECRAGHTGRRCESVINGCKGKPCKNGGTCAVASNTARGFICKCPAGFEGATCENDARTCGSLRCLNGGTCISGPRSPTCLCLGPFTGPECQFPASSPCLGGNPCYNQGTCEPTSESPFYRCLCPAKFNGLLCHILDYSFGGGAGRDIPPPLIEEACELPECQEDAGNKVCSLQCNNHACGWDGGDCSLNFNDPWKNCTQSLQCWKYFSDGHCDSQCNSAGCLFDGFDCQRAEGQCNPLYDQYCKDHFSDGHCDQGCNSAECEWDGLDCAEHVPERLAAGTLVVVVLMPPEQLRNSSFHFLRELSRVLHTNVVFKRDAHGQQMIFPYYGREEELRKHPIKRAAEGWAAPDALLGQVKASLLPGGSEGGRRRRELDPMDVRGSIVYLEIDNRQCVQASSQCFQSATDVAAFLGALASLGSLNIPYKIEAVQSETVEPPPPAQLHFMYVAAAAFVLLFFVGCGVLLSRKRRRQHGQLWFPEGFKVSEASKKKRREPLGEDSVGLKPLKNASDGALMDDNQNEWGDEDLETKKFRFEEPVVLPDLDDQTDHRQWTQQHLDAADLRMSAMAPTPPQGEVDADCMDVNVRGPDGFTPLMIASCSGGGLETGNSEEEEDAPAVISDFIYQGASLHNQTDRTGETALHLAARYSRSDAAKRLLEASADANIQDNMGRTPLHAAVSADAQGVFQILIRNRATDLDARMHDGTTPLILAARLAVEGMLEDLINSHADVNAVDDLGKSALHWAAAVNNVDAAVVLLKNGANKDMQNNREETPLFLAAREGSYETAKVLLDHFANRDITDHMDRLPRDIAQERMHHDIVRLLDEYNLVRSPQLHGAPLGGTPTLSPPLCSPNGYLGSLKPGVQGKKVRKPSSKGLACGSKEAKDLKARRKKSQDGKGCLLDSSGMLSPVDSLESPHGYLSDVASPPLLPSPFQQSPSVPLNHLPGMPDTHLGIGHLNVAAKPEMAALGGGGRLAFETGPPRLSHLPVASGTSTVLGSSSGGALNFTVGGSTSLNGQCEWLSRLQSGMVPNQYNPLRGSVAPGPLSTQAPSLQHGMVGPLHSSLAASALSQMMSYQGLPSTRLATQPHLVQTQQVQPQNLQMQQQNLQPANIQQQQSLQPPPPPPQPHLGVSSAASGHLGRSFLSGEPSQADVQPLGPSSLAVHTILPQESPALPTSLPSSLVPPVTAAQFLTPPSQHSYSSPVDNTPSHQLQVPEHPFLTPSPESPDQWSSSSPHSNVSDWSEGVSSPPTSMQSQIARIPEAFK

[4] = test system: HCT-116; assay: Potency index, ratio of DAPM IC50 to compound IC50 for antiproliferative activity against human HCT116 cells; type: functional

SMILES | IC50 [1] [nM] | further results
CC1=C(C(=O)OC2CCN(C(=O)OC(C)(C)C)CC2)C(c2cccc(Br)c2)C2=C(CC(C)(C)CC2=O)N1 (configuration not stated) | > 10000 | 
CC1=C(C(=O)OC2CCCCC2)C(c2ccc3c(c2)OCCO3)C2=C(CC(C)(C)CC2=O)N1 (configuration not stated) | 12300 | 
CC1=C(C(=O)OC2CCCCC2)C(c2cccc(Br)c2)C2=C(CC(C)(C)CC2=O)N1 (configuration not stated) | 4150 | 
CC1=C(C(=O)OC23CC4CC(CC(C4)C2)C3)C(c2cccc(Br)c2)C2=C(CC(C)(C)CC2=O)N1 (configuration not stated) | > 10000 | 
CC1=C(C(=O)OCC2CCN(C(=O)OC(C)(C)C)CC2)C(c2cccc([N+](=O)[O-])c2)C2=C(CC(C)(C)CC2=O)N1 (configuration not stated) | > 10000 | 
COC(=O)[C@@H](NC(=O)[C@H](C)NC(=O)Cc1cc(F)cc(F)c1)c1ccccc1 |  | Activity [2]: Dose-dependent effect; IC50 [2]: 12000 nM
CC1=C(C(=O)OC2CCCCC2)C(c2cccc(C(F)(F)F)c2)C2=C(CC(C)(C)CC2=O)N1 (configuration not stated) | 14700 | 
CC1=C(C(=O)OCC2CCN(C(=O)OC(C)(C)C)CC2)C(c2ccc(Br)cc2F)C2=C(CC(C)(C)CC2=O)N1 (configuration not stated) | > 10000 | 
CC1=C(C(=O)OCc2ccc(C(C)(C)C)cc2)C(c2cccc(Br)c2)C2=C(CC(C)(C)CC2=O)N1 (configuration not stated) | 4270 | 
CC1=C(C(=O)OCC2CCN(C(=O)OC(C)(C)C)CC2)C(c2cccc(C(C)C)c2)C2=C(CC(C)(C)CC2=O)N1 (configuration not stated) | 3320 | 
CC1=C(C(=O)OCC2CCN(C(=O)OC(C)(C)C)CC2)C(c2ccc(-c3ccccc3)cc2)C2=C(CC(C)(C)CC2=O)N1 (configuration not stated) | > 10000 | 
CC1=C(C(=O)OCCC2CCN(C(=O)OC(C)(C)C)CC2)C(c2cccc(Br)c2)C2=C(CC(C)(C)CC2=O)N1 (configuration not stated) | 2950 | 
CC1=C(C(=O)O[C@H](CC#N)c2ccccc2)C(c2cccc(Br)c2)C2=C(CC(C)(C)CC2=O)N1 (some centres not stated) | > 10000 | 
CC1=C(C(=O)OC2CCCCC2)C(c2cccc(C#N)c2)C2=C(CC(C)(C)CC2=O)N1 (configuration not stated) | 43200 | 

More lines, in order of falling IC50 [1], values ahead:

IC50 [1] [nM] | SMILES | further results
2590 | CC1=C(C(=O)OCC2CCN(C(=O)OC(C)(C)C)CC2)[C@@H](c2cccc(Br)c2)C2=C(CC(C)(C)CC2=O)N1 | 
2510 | CC1=C(C(=O)OC2CCCCC2)C(c2ccc([N+](=O)[O-])cc2)C2=C(CC(C)(C)CC2=O)N1 (configuration not stated) | Activity [2]: Dose-dependent effect; IC50 [2]: 1800 nM
1520 | CC1=C(C(=O)OCC2CCN(C(=O)OC(C)(C)C)CC2)C(c2ccc3c(c2)OCCO3)C2=C(CC(C)(C)CC2=O)N1 (configuration not stated) | 
860 | CC1=C(C(=O)OCc2cnccn2)C(c2cccc(Br)c2)C2=C(CC(C)(C)CC2=O)N1 (configuration not stated) | 
770 | CC1=C(C(=O)OCC2CCN(C(=O)OC(C)(C)C)CC2)C(c2cccc(-c3ccc4[nH]ccc4c3)c2)C2=C(CC(C)(C)CC2=O)N1 (configuration not stated) | 
760 | CC1=C(C(=O)OCC2CCN(C(=O)OC(C)(C)C)CC2)C(c2cccc(C(F)(F)F)c2)C2=C(CC(C)(C)CC2=O)N1 (configuration not stated) | 
640 | CC1=C(C(=O)OCC2CCN(C(=O)OC(C)(C)C)CC2)C(c2cc(Cl)cc(Cl)c2)C2=C(CC(C)(C)CC2=O)N1 (configuration not stated) | 
360 | CC1=C(C(=O)OCC2CCN(C(=O)OC(C)(C)C)CC2)C(c2cccc(Br)c2)C2=C(CC(C)(C)CC2=O)N1 (configuration not stated) | 
330 | CC1=C(C(=O)OCC2CCN(C(=O)OC(C)(C)C)CC2)C(c2ccc3ccccc3n2)C2=C(CC(C)(C)CC2=O)N1 (configuration not stated) | 
220 | CC1=C(C(=O)OCC2CCN(C(=O)OC(C)(C)C)CC2)C(c2cccc(C#N)c2)C2=C(CC(C)(C)CC2=O)N1 (configuration not stated) | 
130 | CC1=C(C(=O)OCC2CCN(C(=O)OC(C)(C)C)CC2)[C@H](c2cccc(Br)c2)C2=C(CC(C)(C)CC2=O)N1 | Activity [2]: Dose-dependent effect; IC50 [2]: 220 nM; Ratio IC50 [3]: 20; Ratio IC50 [4]: 55
